In the library only some 1.8% were active in any assay of this set; here they are far more common.
FXIa inh 1536 = inhibitors of human coagulation factor XIa. inhibition, % at 5 µM. purified FXIa, Boc-Glu-Ala-Arg-AMC fluorogenic substrate. P03951. actives 0.14% (n = 220,000);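 active = inhibition of at least 40%; inactive = inhibition below 40%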;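 also: fluorescence of freed AMC excited at 355 nm; 0% = enzyme without compound and 100% = no enzyme blank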
Thrombin inh = blocks human thrombin protease activity; inhibition, % at 5 µM; alpha-thrombin, Boc-VPR-AMC fluorogenic substrate cleavage; P00734; actives 0.26% (n = 220,000);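 active = inhibition at or above 40%; inactive = inhibition below 40%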;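 also: 0% = enzyme with no compound and 100% = wells without enzyme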
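System: Human alpha-thrombin protein | Medium: pH 7.5 Tris (50 mM) with NaCl 150 mM, Tween 20 0.05% | Times: Enzyme reaction carried out at room temperature | Detection: AMC fluorescence, 355/460 nm | Evaluation: Percent inhibition scaled between no-compound controls and no-enzyme blanks | Benchmarks: Enzyme without compound as high, wells lacking enzyme as low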
FXIIa inh = blocks human coagulation factor XIIa protease activity | P00748 | purified FXIIa, Boc-QGR-AMC fluorogenic substrate, 2 h | inhibition, % at 5 µM | actives 0.3% (n = 220,000) | AID 800; in the data active = inhibition above about 40%;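 also: 0% = enzyme with no compound and 100% = blank without enzyme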
Target sequence (P00748 20-372 limits assumed): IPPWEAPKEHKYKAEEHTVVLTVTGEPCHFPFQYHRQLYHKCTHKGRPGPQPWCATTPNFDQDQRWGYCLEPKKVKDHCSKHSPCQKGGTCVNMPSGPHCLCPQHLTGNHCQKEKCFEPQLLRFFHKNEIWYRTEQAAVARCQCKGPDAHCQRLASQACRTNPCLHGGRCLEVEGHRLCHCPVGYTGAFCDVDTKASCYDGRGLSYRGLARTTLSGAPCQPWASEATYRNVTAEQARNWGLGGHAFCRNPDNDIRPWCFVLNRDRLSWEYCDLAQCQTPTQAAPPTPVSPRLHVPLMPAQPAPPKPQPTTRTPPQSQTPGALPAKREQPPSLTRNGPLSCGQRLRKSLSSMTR
Target sequence (P00748 373-615 limits assumed): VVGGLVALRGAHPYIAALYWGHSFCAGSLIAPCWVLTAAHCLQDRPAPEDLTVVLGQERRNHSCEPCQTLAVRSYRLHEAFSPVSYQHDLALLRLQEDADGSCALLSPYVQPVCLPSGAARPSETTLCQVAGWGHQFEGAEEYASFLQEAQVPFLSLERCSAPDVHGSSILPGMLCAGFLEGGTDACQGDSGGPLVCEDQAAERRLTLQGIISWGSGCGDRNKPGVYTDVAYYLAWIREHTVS
Wee1 stabilizer = inhibitors of human Wee1 degradation | P30291 | HeLa Luc-Wee1K328M stability, luciferase luminescence; 100% = proteasome inhibitor MG132 effect | reporter increase, % at 5 µM | actives 1.2% (n = 220,000);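 active = activation above the mean of all tested compounds plus 3 SD, set per screening run, cut at about 8.8% in these data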;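 also: cells exposed to compound for 20 h before luminescence read; 0% = DMSO alone and 100% = MG132 at 30 µM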
KLK5 inh = blocks human kallikrein 5 protease activity; AID 873; recombinant hK5, fluorogenic AMC substrate cleavage; actives 0.59% (n = 210,000); Q9Y337; inhibition, % at 5 µM;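 active = inhibition of 40% or more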;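 also: 0% = enzyme controls without compound and 100% = no-enzyme blanks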
Platelet DG rel = platelet dense granule release activity | inhibition, %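 (compounds screened at 7.5 µM in platelet-rich plasma)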 | human platelet-rich plasma, SFLLRN dense granule ATP release, luminescence | actives 0.22% (n = 300,000);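 active = mean replicate score, as percent of positive control, at or above 50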
* hit, by the source's call; / = not tested or not shown.

SMILES	FXIa inh 1536	Thrombin inh	FXIIa inh	Wee1 stabilizer	KLK5 inh	Platelet DG rel
C=C(C)CN(CC)C(=O)CCc1nnc(CCCc2ccccc2)o1	-1	-2	7	4	/	-1
O=C(CSC1CC(=O)N(CCc2ccccc2)C1=O)Nc1ccc(Br)cc1 (stereo not drawn)	-2	5	17	-1	42*	5
Cc1ccc(N(C)C(=O)N2CCN(S(=O)(=O)c3ccc4ccccc4c3)CC2)cc1	2	0	10	-1	0	11
CCOC(=O)CSC1=C(C#N)C(c2ccc(Cl)cc2)CC(=O)N1 (stereo not drawn)	6	14	34	-1	45*	4
CN(C)C(=O)COc1ncnc2sc(-c3ccccc3)cc12	/	/	/	/	/	15
COc1ccc(C2CC(c3ccccc3)=NN2C(=O)CN2CCN(Cc3ccccc3)CC2)cc1 (stereo not drawn)	32	85*	27	1	29	7
CCOC(=O)c1ccccc1Oc1c(F)c(F)nc(NCCO)c1F	5	42*	19	2	42*	8
COc1cc(S(=O)(=O)N2CCN=C2c2ccccc2)ccc1F	-8	3	12	2	-3	-9
O=C(NCc1ccccc1)c1cc[n+](Cc2ccccc2)cc1	-1	-1	4	-1	-19	-3
COc1ccccc1C(=O)n1nc(-c2ccccc2)nc1NCc1ccco1	5	85*	13	2	-5	2
Clc1cc(Cl)c(OCc2nc(-c3ccccn3)no2)cc1Cl	-1	-15	-7	1	1	3
O=C(Oc1nsnc1N1CCOCC1)N1CCCC1	/	/	/	0	/	-4
CC(C)=CCc1cc([C@@H]2CC(=O)c3ccc(O)c(CC=C(C)C)c3O2)ccc1O	/	/	/	/	/	4
CCn1c(SCC(=O)Nc2nccs2)nnc1-c1cccnc1	/	/	/	/	/	-6
O=C(CSc1nnc2c3ccccc3c3ccccc3c2n1)Nc1ccccc1F	-10	10	-7	-2	1	55*
O=C(Nc1ccsc1C(=O)O)c1ccc(Cl)cc1	/	/	/	/	/	-5
NC(=O)N(CCC(=O)O)c1ccccc1	4	3	12	10*	-10	-3
O=C(NCc1ccccc1)C1CCN(S(=O)(=O)N2CCCCCC2)CC1	3	1	10	9.5*	-21	12
Cc1ccc(C(=O)O/N=C(\N)c2ccccc2)c(Cl)c1	3	-2	8	-2	3	68*
O=C(CN1C(=O)NC2(CCCC2)C1=O)OCc1ccc(Cl)cc1Cl	/	/	/	/	/	-2
CCOc1cc(/C=N/NC(N)=O)cc(Br)c1OCC(=O)Nc1cccc2ccccc12	-1	-9	2	0	-31	6
O=C(N/N=C/C=C/c1ccccc1)c1n[nH]c2c1CCC2	-1	-3	-1	9.1*	-6	18
COc1cc(OC)cc(C(=O)NC(=S)NCc2ccco2)c1	1	0	16	-2	-4	-5
Cc1ccccc1-c1nc2c(s1)CCc1onc(-c3ccc(Cl)cc3)c1-2	/	/	/	/	/	2
CCCCOc1ccc(-c2cc(C(=O)NNC(=S)NCC)c3ccccc3n2)cc1	11	3	12	-2	-238	77*
SMILES	FXIa inh 1536	Thrombin inh	FXIIa inh	Wee1 stabilizer	KLK5 inh	Platelet DG rel
CCn1nc(CC(=O)O)c2ccccc2c1=O	66*	26	26	-2	19	7
CC(=O)n1nc(-c2cccc(C)c2)nc1SCC(=O)Nc1ccccc1	-1	77*	13	-1	-6	5
CN(CC(=O)Nc1ccccc1Cl)C(=O)COC(=O)Cc1ccc(F)cc1	/	/	/	/	/	25
O=C(CCC(=O)OCc1ccc(C(=O)Oc2ccc(Cl)cc2)cc1)Nc1ccccc1	1	12	35	0	52*	-8
Cn1c(CN2CCCCC2)nc2cc(NS(=O)(=O)c3ccc(Cl)cc3)ccc21	5	76*	17	0	3	-1
O=C(N/N=C/C=C/c1ccccc1)c1ccccn1	1	-1	7	8.9*	-5	7
O=C(N/N=C/C=C/c1ccccc1)c1ccc(Br)cc1	7	4	13	0	7	7
O=C(CN1CCCCCC1)Nc1ccc(S(=O)(=O)N2CCOCC2)cc1	-3	-11	6	9.6*	-2	-2
